Compound activity from PubChem.
Most compounds without a hit are left out; they make up all but 2.8% or so of the library.
NPY Y1 blocker: antagonists of human neuropeptide Y receptor Y1; HEK293-CNG Y1 cells, membrane potential fluorescence; NPY at EC95, then isoproterenol; AID 1040; inhibition, % at 3.6 µM; 1% of 200,000 active; P25929;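 active means inhibition above the campaign mean inhibition of all tested compounds plus 3 SD, cut at about 20% in these data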;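 further: 0% = DMSO wells given NPY plus isoproterenol and 100% = isoproterenol alone without NPY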
Target sequence (P25929 whole entry, looked up): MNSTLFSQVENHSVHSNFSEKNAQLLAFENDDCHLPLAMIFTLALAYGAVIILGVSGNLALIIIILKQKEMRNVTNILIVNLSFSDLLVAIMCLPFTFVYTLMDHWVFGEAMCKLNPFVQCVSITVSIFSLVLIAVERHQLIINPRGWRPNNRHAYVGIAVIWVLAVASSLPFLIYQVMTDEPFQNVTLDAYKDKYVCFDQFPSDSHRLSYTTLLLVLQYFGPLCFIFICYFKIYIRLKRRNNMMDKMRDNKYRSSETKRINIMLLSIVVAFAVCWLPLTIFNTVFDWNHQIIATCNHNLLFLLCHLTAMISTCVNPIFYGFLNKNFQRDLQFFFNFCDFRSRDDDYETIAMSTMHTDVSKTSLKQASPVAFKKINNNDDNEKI
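Test system – HEK293 Y1/CNG channel cell line · Also added – NPY agonist 25 nM, then isoproterenol 1 µM plus Ro 20-1724 25 µM · Compound dosing – one concentration, 3.6 µM, in 0.4% DMSO · Schedule – compound incubation 1 h at room temperature, readout 45 min post-stimulation · Technique – fluorescence, membrane potential probe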
NPY Y2 blocker: blocks the human neuropeptide Y Y2 receptor | P49146 | NPY-Y2 expressing cells, antagonist mode | inhibition, % at 2.7 µM | 0.99% of 140,000 active; in the data active means inhibition above about 17%;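 further: 0% = vehicle with agonist challenge and 100% = reference antagonist with challenge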
Rad51 HR inh: blocks human Rad51 in homologous recombination | Q06609 | hRad51 DNA strand exchange, fluorescence dequenching | inhibition, % at 10 µM | 0.085% of 200,000 active | AID 1385;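 active means inhibition above 40% at the single screening dose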;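 further: 0% = DMSO control wells and 100% = blanks with heterologous ssDNA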
Target sequence (Q06609 whole entry, looked up): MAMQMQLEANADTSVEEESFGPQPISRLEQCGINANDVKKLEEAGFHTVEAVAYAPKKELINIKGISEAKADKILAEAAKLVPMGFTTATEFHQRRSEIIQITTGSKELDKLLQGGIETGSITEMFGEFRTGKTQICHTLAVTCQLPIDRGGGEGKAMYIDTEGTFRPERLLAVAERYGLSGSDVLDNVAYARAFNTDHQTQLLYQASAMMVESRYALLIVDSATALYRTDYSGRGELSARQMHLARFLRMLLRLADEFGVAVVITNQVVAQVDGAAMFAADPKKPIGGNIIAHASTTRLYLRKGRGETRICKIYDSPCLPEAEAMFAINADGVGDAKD
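Material: Human Rad51 nucleoprotein filaments preassembled on unlabelled ssDNA | Also added: Labelled 47-mer dsDNA for strand exchange | Dosing: Single dose, 10 µM final compound | Schedule: 30-min compound preincubation and 15-min exchange, both room temperature | Technique: Fluorescence dequenching at 485/520 nm | Measure: Percent inhibition relative to plate controls and blanks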
Measles CPE: protection of cells from measles virus. protection (pct of control), % at 4 µM. AID 841. 1.5% of 140,000 active. Measles virus-infected cells, CPE protection, absorbance; in the data active means protection mostly above about 24%, no sharp cut-off; inactive means mostly below about 26%
NPY2 pot ag: potentiates or activates human NPY-Y2 receptor | activation, % at 3.6 µM | P49146 | cells expressing NPY-Y2, potentiator/agonist read-out | AID 1359 | 0.45% of 220,000 active; in the data active means activation above about 27%;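 further: cells stimulated with NPY near EC25 plus isoproterenol at EC100; 0% = vehicle plus submaximal agonist and 100% = vehicle plus saturating agonist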
NPY1 pot ag: potentiators or agonists of human neuropeptide Y receptor Y1; 0.37% of 220,000 active; P25929; activation, % at 3.6 µM; NPY-Y1 expressing cells, potentiator/agonist activation; in the data active means activation above about 33%, passing the limit was not always enough;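 further: cells stimulated with NPY at EC10 then isoproterenol at EC100; 0% = low agonist plus stimulus and 100% = saturating agonist plus stimulus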
NPY-Y2 confirm: human NPY-Y2 potentiation or agonism, confirmation; shares compounds with NPY2 pot ag; cell-based NPY-Y2 potentiator/agonist assay; activation, % at 3.6 µM; 20% of 450 active; AID 1539; in the data active means activation above about 33%
NPY-Y1 potentiator: NPY-Y1 potentiation or agonism as NPY-Y2 counter-screen; shares compounds with NPY2 pot ag; Y1 HEK293-CNG cells, membrane potential fluorescence; activation, % at 3.6 µM; 20% of 450 active; AID 1651; in the data active means activation above about 45%;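 further: cells stimulated with submaximal NPY then isoproterenol with phosphodiesterase inhibitor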
NPY-Y1 agonist 2: counter-screen for NPY-Y2 potentiators: agonists of human NPY-Y1. shares compounds with NPY2 pot ag. HEK293 Y1-CNGC, membrane potential fluorescence, agonism. activation, % at 3.6 µM. 37% of 450 active;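 active means activation above the mean of DMSO-only control wells plus 3 SD, cut at about 18% in these data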;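 further: cells stimulated with 1 µM isoproterenol plus the PDE inhibitor Ro 20-1724; 0% = isoproterenol with DMSO and no NPY and 100% = 40 nM NPY; Y1 agonists lower the membrane potential dye signal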
CNGC inh: blocks CNG channel activity, counter-screen for NPY-Y2 potentiators; HEK293-CNG parental, isoproterenol cAMP, membrane potential fluorescence; shares compounds with NPY2 pot ag; AID 1703; 32% of 450 active; inhibition, % at 3.6 µM;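 active means inhibition above the control-well mean plus 3 SD of those wells, cut at about 22% in these data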;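 further: 0% = DMSO with isoproterenol and 100% = DMSO without isoproterenol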
Y2 agonist ctr: activates human NPY-Y2 receptor in potentiator counter-screen | shares compounds with NPY2 pot ag | HEK293 Y2/CNGC cells, membrane potential fluorescence, agonist mode | activation, % at 3.6 µM | 56% of 450 active | AID 1710;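 active means activation above the mean of solvent-only control wells plus 3 SD, cut at about 10% in these data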;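 further: cells stimulated by isoproterenol with no NPY added so direct agonism is tested; 0% = DMSO with isoproterenol alone and 100% = NPY at EC100 plus isoproterenol; agonism lowers probe fluorescence through less cAMP and CNG channel opening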
* = called active by the depositor; . = not tested or not shown.

SMILES	NPY Y1 blocker	NPY Y2 blocker	Rad51 HR inh	Measles CPE	NPY2 pot ag	NPY1 pot ag	NPY-Y2 confirm	NPY-Y1 potentiator	NPY-Y1 agonist 2	CNGC inh	Y2 agonist ctr
Nc1nc(N2CCCCC2)nc2ccccc12	0	1	.	6	55*	-5	72*	79*	44*	40*	72*
COc1ccc(NC(=O)C(NC(C)=O)C(=O)NCc2ccccc2)cc1 (centres undefined)	0	1	-3	7	-5	2	.	.	.	.	.
Cc1cccc2c1CC(C)(C)N=C2C1=C(O)CC(C)(C)CC1=O	-1	1	14	4	76*	17	-5	-3	-11	-2	-14
Nc1c(-c2ccccc2)c(CSc2nc3ccccc3[nH]2)nn1-c1cccc(Cl)c1	5	-1	7	8	32*	7	39*	36	36*	28*	57*
COc1ccc(-c2cc(-c3ccc(Br)cc3)nc3ncnn23)cc1OC	7	7	-3	8	-11	-3	.	.	.	.	.
CC1CCCCN1c1nc2nonc2nc1N1CCCCC1C (centres undefined)	7	6	8	23	5	18	.	.	.	.	.
O=C(Nc1ccc(S(=O)(=O)Nc2ncccn2)cc1)c1ccc(Br)s1	0	1	-7	12	28*	12	3	5	10	7	9
CCN(CC)Cc1c(CC(C)C)oc(C)c1C(=O)O	4	1	1	5	6	1	.	.	.	.	.
CCOC(=O)c1c(C)sc2c1N(C(=O)CCl)c1cc(Cl)ccc1S2	2	2	10	5	38*	48	25	42	34*	4	9
CC(=O)SCCC(=O)Nc1ccccc1	-16	-7	0	8	44*	26	32	41	52*	37*	47*
O=C(O)C1CC=CCC1C(=O)Nc1ccc(N2CCN(Cc3ccccc3)CC2)cc1 (centres undefined)	-1	4	23	6	13	16	.	.	.	.	.
CN1C(C(=O)NCc2cccc(C(F)(F)F)c2)CC2Cn3c(nc4cc(Cl)c(Cl)cc43)C21 (centres undefined)	.	.	-6	.	.	.	.	.	.	.	.
CC(Oc1ccc(Cl)cc1Cl)C(=O)Nn1cnnc1 (centres undefined)	3	0	-1	19	-8	5	.	.	.	.	.
O=C(C1CC1)N1N=C(C2CCCCC2)CC1(O)C(F)(F)F (centres undefined)	1	.	.	.	-3	11	.	.	.	.	.
CCn1c2ccccc2c2cc(NC(=O)CSc3nnc(-c4ccccc4OC)n3N)ccc21	-10	-5	2	2	43*	15	11	15	19*	17	16*
CCOCCCNC(=O)C(c1ccc(Cl)cc1)N(Cc1cccs1)C(=O)CNC(C)=O (centres undefined)	4	2	16	9	-6	4	.	.	.	.	.
Nc1c(-c2ccccc2)c(CSc2nc3ccccc3[nH]2)nn1-c1ccc(Cl)cc1	3	2	20	7	29*	13	33	29	17	21	33*
N#C/C(=N\Nc1ccc(Cl)cc1)C(N)=S	.	.	.	.	54*	38	2	-5	-9	-6	3
O=C(Nc1nc(-c2ccccc2)cs1)c1ccccc1NS(=O)(=O)c1ccc(F)cc1	12	0	.	2	46*	6	5	-8	-7	12	6
Cc1cc(C)n(-c2ncc3c(n2)N(CCO)CCOC3=O)n1	.	.	-16	.	73*	27	-3	4	1	0	1
O=C1COc2ccc(C(=O)COC(=O)c3cc(S(=O)(=O)NCc4ccccc4)ccc3O)cc2N1	.	.	8	.	98*	12	-8	-9	-16	2	5
CCc1ccc2oc(-c3cccc(NC(=O)c4cccnc4)c3)nc2c1	0	-1	-11	8	3	11	.	.	.	.	.
COc1nc(/C=C/N(C)C)c([N+](=O)[O-])c(OC)n1	.	.	-6	.	102*	28	-1	-3	-6	-18	-10
COc1ccc(-c2c(C(F)(F)F)nn(C)c2NC(C)=O)cc1	.	.	.	.	1	7	.	.	.	.	.
CC1=CCC2COC(c3ccc[n+](Cc4ccccc4)c3)C1C2 (centres undefined)	6	5	.	6	6	2	.	.	.	.	.
SMILES	NPY Y1 blocker	NPY Y2 blocker	Rad51 HR inh	Measles CPE	NPY2 pot ag	NPY1 pot ag	NPY-Y2 confirm	NPY-Y1 potentiator	NPY-Y1 agonist 2	CNGC inh	Y2 agonist ctr
O=C(Nc1ccccc1)Oc1cccc(Br)c1	.	.	.	.	-13	-1	.	.	.	.	.
CCCNC(=O)Cn1cnc2sc(C(=O)Nc3cc(OC)c(OC)c(OC)c3)c(C)c2c1=O	-3	2	1	6	-2	-12	.	.	.	.	.
COc1cccc(-c2nn[nH]n2)c1O	6	9	-3	11	0	-17	.	.	.	.	.
CCc1ccc2nc(SCC(=O)Nc3nnc(C)s3)c(C)cc2c1	-2	.	1	.	1	20	.	.	.	.	.
Cc1cccc(CSC(Nc2ccc(F)cc2)=C(C#N)C#N)c1	0	6	-2	5	40*	6	-11	-55	-30	-19	0
CCCc1cc(-c2[nH]ncc2-c2ccc(C(=O)OCC)o2)c(O)cc1O	-1	-2	0	29	41*	26	20	19	10	13	22*
COc1cccc(N2CCN(c3ncnc4c3[nH]c3ccc(F)cc34)CC2C)c1 (centres undefined)	57*	8	3	6	39*	-25	-4	-27	-40	-41	8
COc1ccccc1NC(=O)c1ccccc1-c1nc(-c2ccccc2OC)no1	12	9	4	10	-20	-30	.	.	.	.	.
CCc1ccc(S(=O)(=O)Nc2ccc(O)c3c(=O)cc(-c4ccccc4Cl)oc23)cc1	.	.	3	.	.	.	.	.	.	.	.
O=C(CCl)NC(=O)NC12CC3CC(CC(C3)C1)C2	-13	1	2	7	41*	31	28	49*	35*	10	27*
CC(=O)OCC1O[C@@H](O[C@@H]2C[C@H]3C(C)(C)[C@H](OC(C)=O)CC[C@]3(C)[C@H]3CC[C@]45C[C@]4(CC[C@H]5[C@@H](C)C[C@@H](O)[C@H](O)C(C)(C)O)[C@@]32C)[C@H](O)[C@@H](O)[C@@H]1O (some centres undefined)	-10	0	9	10	35*	31	32	31	39*	26*	35*
